Results on 6 compounds are retold here after ChEMBL document CHEMBL2046375, “Antiprotozoal sesquiterpene pyridine alkaloids from Maytenus ilicifolia” (J Nat Prod, 2012).

A word on the pIC50: it is −log10 of the IC50, conventionally taken in molar units.

pIC50: −log10 of the molar value. Active and inactive are the calls of the source. The rule behind the calls is not given here.

Experiment [1] in a line: Cytotoxicity against Balb/c mouse peritoneal macrophages after 24 hrs by MTT assay. Type of experiment: cell-based. The following applies: Peritoneal macrophage cell. Put shortly:
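Thioglycolate-elicited peritoneal macrophages (3 mL of 3% given i.p., harvested 3 days later by PBS pH 7.2 lavage). Cells in RPMI 1640 with 5% FCS, antibiotics and mercaptoethanol, stock suspension at 5 × 10^6 cells/mL. Mixed 1:1 with test solution, 24 h at 37 °C, 7.5% CO2. MTT added for 3 h, formazan dissolved in 2-propanol, OD read at 590 nm versus RPMI-only control. Triplicate.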
Background: Formazan colour is commonly taken as a measure of viable cells.

The test system of experiment [2] is Trypanosoma cruzi. The experiment can be described thus: Antitrypanosomal activity against epimastigotes of Trypanosoma cruzi after 72 hrs by MTT assay. It counts as functional, organism-based. Put shortly:
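Y-strain epimastigotes grown axenically at 28 °C in LIT with 10% FCS, harvested at 7 days (exponential phase). Test wells held 1 × 10^7 parasites/mL. Compounds from DMSO stock at 10 concentrations spanning 100–0.098 μg/mL. 72 h at 28 °C. MTT-PMS added, 75 min in dark, then 10% SDS for 30 min. Read at 595 nm, triplicate. Benznidazole served as reference.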

The nature of experiment [3]: Selectivity index, ratio of IC50 for Balb/c mouse peritoneal macrophages to IC50 for epimastigotes of Trypanosoma cruzi. Put shortly:
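Ratio of IC50 in Balb/c peritoneal macrophages (24 h MTT) to IC50 against T. cruzi Y-strain epimastigotes (72 h MTT, 28 °C).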

The test system of experiment [4] is Leishmania amazonensis. The experiment can be described thus: Antileishmanial activity against Leishmania amazonensis MPRO/BR/1972/M1841-LV-79 after 72 hrs by MTT assay. It counts as functional, organism-based. The following applies: MPRO/BR/1972/M1841-LV-79, 72 h. Put shortly: (§1)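 Promastigotes from 4-day-old LIT cultures (10% heat-inactivated FCS), seeded at 8 × 10^6 parasites/mL. Compounds dissolved in DMSO, tested at 10 concentrations from 100 to 0.098 μg/mL. 72 h at 28 °C. MTT-PMS added, 75 min in dark at 28 °C, then 10% SDS for 30 min at room temperature. Absorbance read at 490 nm. Triplicate per concentration, IC50 from percentage cytotoxicity. Pentamidine isothionate was the reference drug.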

Experiment [5] deals with Leishmania chagasi. The experiment can be described thus: Antileishmanial activity against Leishmania chagasi MHOM/BR/1974/PP75 after 72 hrs by MTT assay. The following applies: MHOM/BR/1974/PP75, 72 h. It counts as functional, organism-based. A digest of the protocol:
as §1

Experiment [6] relates to Trypanosoma cruzi. The experiment is described as follows: Antitrypanosomal activity against epimastigotes of Trypanosoma cruzi at 100 uM after 72 hrs by MTT assay. Type of experiment: functional, organism-based.
Experiment [7] has as its system Leishmania chagasi. The experiment can be described thus: Antileishmanial activity against Leishmania chagasi MHOM/BR/1974/PP75 at 100 uM after 72 hrs by MTT assay. It counts as functional, organism-based.
Experiment [8] deals with Leishmania amazonensis. The experiment is described as follows: Antileishmanial activity against Leishmania amazonensis MPRO/BR/1972/M1841-LV-79 at 100 uM after 72 hrs by MTT assay. Type of experiment: functional, organism-based.

For `O=C(Cn1ccnc1[N+](=O)[O-])NCc1ccccc1` [BENZNIDAZOLE], the pIC50 is 2.94 in experiment [1] and 4.37 in the experiment on Trypanosoma cruzi [2]. Further, the “Ratio IC50” value in experiment [3] was 26.7.
For the compound `CC(=O)OC[C@]12[C@H](OC(C)=O)[C@@H](OC(=O)c3ccccc3)[C@@H]3[C@@H](O)[C@@]14O[C@@]3(C)COC(=O)c1cccnc1[C@@H](C)[C@H](C)C(=O)O[C@@H]([C@H](OC(C)=O)[C@@H]2OC(C)=O)[C@]4(C)O` [ILICIFOLIUNINE A], the pIC50 is 2.89 in experiment [1], 4.56 in the experiment on Trypanosoma cruzi [2], less than 4.00 in the experiment with Leishmania amazonensis [4] and less than 4.00 in the experiment on Leishmania chagasi [5]. Moreover, the “Ratio IC50” value in experiment [3] stood at 46.2.
As to `CC(=O)OC[C@]12[C@H](OC(C)=O)[C@@H](OC(=O)c3ccccc3)[C@@H]3[C@@H](OC(C)=O)[C@@]14O[C@@]3(C)COC(=O)c1cccnc1CCC(C)C(=O)O[C@@H]([C@H](OC(C)=O)[C@@H]2OC(C)=O)[C@]4(C)O` (stereo partly specified), the result with Trypanosoma cruzi [6], with Leishmania chagasi [7] and in the experiment on Leishmania amazonensis [8] was inactive.
Consider `N=C(N)c1ccc(OCCCCCOc2ccc(C(=N)N)cc2)cc1` [PENTAMIDINE], for which the pIC50 is 5.15 with Leishmania amazonensis [4] and 5.29 with Leishmania chagasi [5].
`CC(=O)OC[C@]12[C@H](OC(C)=O)[C@H](OC(C)=O)[C@@H]3[C@@H](OC(C)=O)[C@@]14O[C@@]3(C)COC(=O)c1cccnc1C(C)C(C)C(=O)O[C@@H]([C@H](OC(C)=O)[C@@H]2OC(=O)c1ccccc1)[C@]4(C)O` (stereo partly specified): the result with Trypanosoma cruzi [6], in the experiment on Leishmania chagasi [7] and in the experiment on Leishmania amazonensis [8] was inactive.
Consider `CC(=O)OC[C@]12[C@H](OC(C)=O)[C@@H](OC(=O)c3ccccc3)[C@@H]3[C@@H](OC(C)=O)[C@@]14O[C@@]3(C)COC(=O)c1cccnc1[C@@H](C)[C@H](C)C(=O)O[C@@H]([C@H](OC(C)=O)[C@@H]2OC(C)=O)[C@]4(C)O`, for which the pIC50 in experiment [1] is 2.73; with Trypanosoma cruzi [2], 4.38; in the experiment on Leishmania amazonensis [4] it was less than 4.00; in the experiment on Leishmania chagasi [5], 5.85. In addition, the “Ratio IC50” value in experiment [3] was found to be 44.
